Compound activity: PubChem BioAssay, The Scripps Research Institute Molecular Screening Center
PLC-beta3 inh – inhibitors of human phospholipase C beta3 | Purified PLC-beta3, fluorogenic substrate, fluorescence | inhibition, % at 12.2 µM | actives 0.18% (n = 370,000); in the data active = inhibition above about 11%
TbMetRS inhib – Trypanosoma brucei MetRS inhibition; inhibition, % at 11.9 µM; AID 624268; actives 0.4% (n = 360,000); purified T. brucei MetRS, ATP depletion, Kinase-Glo luminescence;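 active = inhibition above a per-plate cutoff of the control wells' mean inhibition plus 3 SD, cut at about 5.5% in these data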
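Dosing: 11.9 µM compound single dose, 0.9% DMSO; Assay system: purified T. brucei MetRS enzyme; Measured by: Kinase-Glo luciferase luminescence reporting remaining unconsumed ATP; Schedule: 15 min plus 2 h at 25 °C.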
ADAM10 inh – inhibits human ADAM10; O14672; recombinant ADAM10, EDANS/DABCYL FRET peptide cleavage, 3 h; inhibition, % at 7 µM; actives 0.62% (n = 370,000); AID 720582;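 active = inhibition above a per-campaign cutoff equal to the mean of compounds falling between control-based bounds plus 3 SD, cut at about 20% in these data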
ADAM17 inh – inhibits human ADAM17 | inhibition, % at 6.95 µM | recombinant ADAM17, EDANS/DABCYL FRET peptide cleavage | P78536 | AID 720648 | actives 0.83% (n = 370,000);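 active = inhibition above the mean of compounds lying between control limits plus 3 SD, set per campaign, cut at about 8.5% in these data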
PLCg1 inh – inhibitors of human phospholipase C gamma1. purified PLC-gamma1, fluorogenic substrate, fluorescence. actives 0.84% (n = 370,000). inhibition, % at 12.2 µM
PLCgamma1 ctr – counter-screen for PLC-beta3 inhibitors: inhibitors of human PLC-gamma1; shares compounds with PLCg1 inh; purified PLC-gamma1, fluorogenic substrate, fluorescence; inhibition, % at 12.3 µM; actives 3.1% (n = 3,300); AID 743258
PLCb3 confirm – confirmation of human PLC-beta3 inhibitors. shares compounds with PLCg1 inh. purified PLC-beta3, fluorogenic substrate fluorescence. inhibition, % at 12.3 µM. actives 1% (n = 3,300); in the data active = inhibition above about 11%
Large screens that a line does not name were inactive (follow-up assays come after a bar, where shown). A selection: hits, their analogues and other compounds. The true share with any hit is near 2.3%. Rule as the data show it, unless noted: active = inhibition above about 9.5%; inactive = the rest.

CC1(C(=O)Nc2cccc(NS(C)(=O)=O)c2)Cc2c(-c3ccc(C(N)=O)cc3)ccnc2O1 (stereo unspecified)	PLCg1 inh 10.5 | PLCgamma1 ctr inactive | PLCb3 confirm inactive
COc1cc2[nH]c(Cl)c([N+](=O)[O-])c2cc1OC	none
CC12CCC3c4ccc(O)c([N+](=O)[O-])c4CCC3C1CCC2=O (stereo unspecified)	none
O=C(Nc1ccc2c(c1)OCO2)c1cnn2c1NC(c1ccco1)CC2C(F)(F)F (stereo unspecified)	PLCg1 inh 10 | PLCgamma1 ctr inactive | PLCb3 confirm inactive
CCCCC[C@H](C)N1C[C@H](COCc2ccccc2)Oc2cc(N3CC[C@@H](N(C)C)C3)ccc2S1(=O)=O	none
CC(C)NC(=O)N(C)C[C@H]1Oc2ccc(NC(=O)Nc3ccccc3)cc2C(=O)N([C@H](C)CO)C[C@@H]1C	none
COc1ccc(C(=O)Nc2ccc(S(=O)(=O)N3CCCCC3C)cc2)c(OC)c1OC (stereo unspecified)	PLC-beta3 inh 12, PLCg1 inh 10 | PLCgamma1 ctr inactive | PLCb3 confirm inactive
O=C(O)C1(c2ccccc2)CCN(S(=O)(=O)c2cccc(Cl)c2)CC1	none
COc1ccc(N2C(=O)C(Cl)=C(Nc3ccccc3OC)C2=O)cc1	PLC-beta3 inh 13, PLCg1 inh 9.5 | PLCgamma1 ctr inactive | PLCb3 confirm inactive
NS(=O)(=O)c1ccc(NC(=S)NNC(=O)CCC(=O)Nc2ccccc2Cl)cc1	none
Cc1ccc(-n2nc3c(c2NC(=O)c2ccco2)CS(=O)C3)cc1 (stereo unspecified)	none
O=C(CN1CCc2ccccc2C1)Nc1ccc(F)cc1F	PLCg1 inh 10 | PLCgamma1 ctr inactive | PLCb3 confirm inactive
Cc1ccc(S(=O)(=O)NCC2NCCc3ccccc32)cc1 (stereo unspecified)	none
Nc1cc(Nc2ccccc2)c2nonc2c1[N+](=O)[O-]	PLCg1 inh 10.7 | PLCgamma1 ctr inactive | PLCb3 confirm inactive
COc1ccccc1OCC(=O)NNc1c2ccccc2nc2ccccc12	none
COc1ccc(NC(=O)N2CCCC2C(=O)Nc2cccc(C)c2C)cc1 (stereo unspecified)	PLCg1 inh 11.7 | PLCgamma1 ctr inactive | PLCb3 confirm inactive
COc1ccc(OCCCC(=O)Nc2ccc(N3CCCCC3)cc2)cc1	PLCg1 inh 10 | PLCgamma1 ctr inactive | PLCb3 confirm inactive
CCCOc1ccccc1OCC(=O)Nc1cc(Cl)ccc1-n1cncn1	PLCg1 inh 11 | PLCgamma1 ctr inactive | PLCb3 confirm inactive
CSCCC(NS(=O)(=O)c1ccc(Cl)cc1)C(=O)OCC(=O)c1ccc(F)cc1 (stereo unspecified)	PLC-beta3 inh 12 | PLCgamma1 ctr inactive | PLCb3 confirm inactive
O=c1[nH]c(-c2ccccn2)nc(C(F)(F)F)c1Br	PLCg1 inh 11 | PLCgamma1 ctr inactive | PLCb3 confirm inactive
CCCCc1ccc(N2C(=NC(=O)C3CCCO3)SC3CS(=O)(=O)CC32)cc1 (stereo unspecified)	PLCg1 inh 9.6 | PLCgamma1 ctr inactive | PLCb3 confirm inactive
COCCCNC(=O)CS(=O)Cc1nc(-c2cccc(OC)c2)oc1C (stereo unspecified)	PLCg1 inh 66 | PLCgamma1 ctr inactive | PLCb3 confirm inactive
CCN(CC)S(=O)(=O)c1ccc(C(O)=C(C#N)c2nc3ccccc3n2C)cc1	none
C=CCN1C(=O)[C@@H](CC(=O)NCc2cccc3ccccc23)[C@]2(C(=O)OC)CCCCC=C12	none (no result: TbMetRS inhib)
COc1ccccc1CN(C)CC(=O)Nc1cccc2ccccc12	none
Cc1ccsc1C(=O)N1CCCC(C)(C(=O)NS(=O)(=O)C2CC2)C1 (stereo unspecified)	PLCg1 inh 9.8 | PLCgamma1 ctr inactive | PLCb3 confirm inactive
Cc1c(-c2nnc(SCC(=O)O)n2-c2ccccc2Br)nnn1-c1ccccc1	PLCg1 inh 14 | PLCgamma1 ctr inactive | PLCb3 confirm inactive
COc1ccc(NC(=O)c2cccc(S(=O)(=O)NCc3ccco3)c2)c(OC)c1	none
CC1(C)CC(=O)C=C(c2n[nH]nc2C2CCCCC2)C1	none
S=C(NC1CCCCC1)N1CCc2ccccc2C1	PLCg1 inh 9.9 | PLCgamma1 ctr inactive | PLCb3 confirm inactive
CCOc1ccc(CCNC(=O)CCn2cccc2)cc1OCC	PLCg1 inh 11.2 | PLCgamma1 ctr inactive | PLCb3 confirm inactive
